These results are taken from ChEMBL document CHEMBL3286279, “The synthesis and biological evaluation of new DNA-directed alkylating agents, phenyl N-mustard-4-anilinoquinoline conjugates containing a urea linker” (Eur J Med Chem, 2014).

Structures are written as SMILES. Active and inactive are the calls of the source. The rule behind the calls is not given here.

For test [1], the system named is NCI-H460. The test is described as follows: Induction of apoptosis in human H460 cells assessed as early apoptotic cells at 2 uM after 24 hrs using Annexin V/propidium iodide staining by flow cytometry (reference value: 2%). The test is classed as functional.
For test [2], the system named is NCI-H460. The test is described as follows: Induction of apoptosis in human H460 cells assessed as necrotic cells at 2 uM after 48 hrs using Annexin V/propidium iodide staining by flow cytometry (reference value: 0.6%). In kind it is functional. A general note: A flow cytometer gives signals particle by particle.
Test [3] relates to NCI-H460. The test is described as follows: Induction of apoptosis in human H460 cells assessed as late apoptotic cells at 2 uM after 48 hrs using Annexin V/propidium iodide staining by flow cytometry (reference value: 7%). In kind it is functional.
In test [4] the test system is NCI-H460. The test is described as follows: Induction of apoptosis in human H460 cells assessed as early apoptotic cells at 2 uM after 48 hrs using Annexin V/propidium iodide staining by flow cytometry (reference value: 2%). In kind it is functional.
In test [5] the test system is NCI-H460. Nature of the test: Induction of apoptosis in human H460 cells assessed as necrotic cells at 2 uM after 72 hrs using Annexin V/propidium iodide staining by flow cytometry (reference value: 0.6%). In kind it is functional.
The test system of test [6] is NCI-H460. Nature of the test: Induction of apoptosis in human H460 cells assessed as late apoptotic cells at 2 uM after 72 hrs using Annexin V/propidium iodide staining by flow cytometry (reference value: 7%). In kind it is functional.
The subject of test [7] is NCI-H460. The test is described as follows: Induction of apoptosis in human H460 cells assessed as early apoptotic cells at 2 uM after 72 hrs using Annexin V/propidium iodide staining by flow cytometry (reference value: 2%). The test is classed as functional.
In test [8] the test system is CCRF-CEM. The test is described as follows: Cytotoxicity against human CCRF-CEM cells after 72 hrs by AlamarBlue assay. In kind it is functional, cell-based. Summed up:
(§1)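 Growth inhibition read by alamarBlue. After reagent addition, plates were held 6 h at 37 °C and absorbance read at 570 and 600 nm. IC50 was derived from dose-response curves over 6 or 7 drug concentrations by the median-effect method. Values are mean and STDEV of three to six independent experiments.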
On the technique in general: The colour change of resazurin is a common sign of viable cells or microbes.

Test [9] has as its system CCRF-CEM. Nature of the test: Cytotoxicity against human vinblastine-resistant CCRF-CEM cells after 72 hrs by AlamarBlue assay. In kind it is functional, cell-based. In outline: as §1
In a further test the test system is PC-3. Nature of the test: Cytotoxicity against human PC3 cells after 72 hrs by AlamarBlue assay. As to conditions: PC-3, 72 h. In kind it is functional, cell-based. Summed up:
as §1

Test [10] can be described thus: Cytotoxicity against human H460 cells after 72 hrs by AlamarBlue assay. In kind it is functional, cell-based. As to conditions: NCI-H460, 72 h. In outline: as §1
Test [11] is described as follows: Cytotoxicity against human H1299 cells after 72 hrs by AlamarBlue assay. In kind it is functional, cell-based. The note with it: NCI-H1299, 72 h. Summed up:
as §1

The subject of another test is HCT-116. The test is described as follows: Cytotoxicity against human HCT116 cells after 72 hrs by AlamarBlue assay. The test is classed as functional, cell-based. The note with it: HCT-116, 72 h. Summed up: as §1
Test [12] deals with CCRF-CEM. Nature of the test: Ratio of IC50 for human vinblastine-resistant CCRF-CEM cells to IC50 for human CCRF-CEM cells. The test is classed as functional. Summed up:
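Ratio of alamarBlue IC50 values, determined in the CCRF-CEM/VBL vinblastine-resistant subline and in the parental CCRF-CEM line.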

Test [13] can be described thus: Cell cycle arrest in human H460 cells assessed as accumulation at G2/M phase after 24 hrs using propidium iodide staining by flow cytometry. As to conditions: NCI-H460. The test is classed as functional, cell-based. Summed up: (§2)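 H460 cells exposed to 0.25, 0.5, 1 or 2 µM for 24 h, then stained with […] propidium iodide in PBS with 0.1 mg/mL RNase A and 1% Triton X-100. DNA content and phase distribution read by flow cytometry. Values are the mean of 3 independent experiments.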

Test [14] is described as follows: Cell cycle arrest in human H460 cells assessed as accumulation at G1 phase after 24 hrs using propidium iodide staining by flow cytometry. The test is classed as functional, cell-based. The note with it: NCI-H460. Summed up:
as §2

Test [15] in a line: Cell cycle arrest in human H460 cells assessed as accumulation at sub-G1 phase at 2 uM after 24 hrs using propidium iodide staining by flow cytometry. The note with it: NCI-H460. In kind it is functional, cell-based. Summed up:
as §2

The test system of test [16] is NCI-H460. The test is described as follows: Induction of apoptosis in human H460 cells assessed as necrotic cells at 2 uM after 24 hrs using Annexin V/propidium iodide staining by flow cytometry (reference value: 0.6%). In kind it is functional.
Test [17] concerns NCI-H460. Nature of the test: Induction of apoptosis in human H460 cells assessed as late apoptotic cells at 2 uM after 24 hrs using Annexin V/propidium iodide staining by flow cytometry (reference value: 7%). In kind it is functional.

Turning to `Cc1cc(Nc2cccc(Br)c2)c2cc(NC(=O)Nc3ccc(N(CCCl)CCCl)cc3)ccc2n1`, the Activity was found to be 3.7% in the test with NCI-H460 [1]; 21.8% in the test on NCI-H460 [2]; 32.6% with NCI-H460 [3]; 1.4% in the test with NCI-H460 [4]; 9.8% in the test on NCI-H460 [5]; 65.5% in the test on NCI-H460 [6]. Besides, the Activity is 3.7% in the test on NCI-H460 [7]; “Dose-dependent effect” in [13]; “Dose-dependent effect” in test [14]; 4.3% in the test with NCI-H460 [16]; 16.7% with NCI-H460 [17]. Further, the IC50 (commonly the point on the concentration scale where inhibition reaches its midpoint) was found to be 460 nM with CCRF-CEM [8]; 5.19 µM with CCRF-CEM [9]; 1410 nM with PC-3; 1180 nM in [10]; 770 nM in test [11]; 490 nM with HCT-116. Further, in the test with CCRF-CEM [12], the “Ratio IC50” value was 11.28. In addition, the outcome in test [15] was Active.
